The nature of data set [1]: Inhibition of Electron transport protein complex 1 in bovine heart submitochondrial particles assessed as NADH ubiquinone oxidoreductase oxidase activity by spectrophotometric analysis in presence of exogenous ubiquinone 1. More on the design: species or system Bos taurus. Summed up:
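Activated beef-heart inverted SMP were pre-equilibrated with inhibitor 5 min, then NADH was added at 30 °C. Medium: 0.25 M sucrose, 1 mM MgCl2, 2 mM KCN, antimycin A, ubiquinone Q1, 50 mM phosphate pH 7.4. Rate was followed at 340 nm, DMSO ≤2%. IC50 is half-maximal inhibition of control; mean ± SD of three independent experiments.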

Data set [2] is described as follows: Cytotoxicity against human M059K ATCC CRL2365 cells by MTT assay. Type of data set: functional, cell-based. Background: Tetrazolium assays rely on reduction of a dye to a coloured formazan, in cell work by metabolically active cells.
The test system of data set [3] is MCF7. Description: Induction of shift to glycolysis in human MCF7 cells assessed as lactate production at 0.44 uM after 3 hrs. Format: functional.
Data set [4] is filed under the species Bos taurus. Description: Inhibition of Electron transport protein complex 1 in bovine heart submitochondrial particles assessed as residual NADH oxidase activity at 1 uM by spectrophotometric analysis.
Data set [5] concerns M059J. The experiment in a line: Cytotoxicity against human M059J ATCC CRL2366 cells by MTT assay. Format: functional, cell-based.
The nature of data set [6]: Cytotoxicity against human MCF10A cells by MTT assay. Format: cell-based. The following applies: MCF-10A.
Data set [7] can be described thus: Cytotoxicity against mouse 3LL cells by MTT assay. Format: functional, cell-based.
In data set [8] the test system is MCF7. Description: Cytotoxicity against human MCF7 cells by MTT assay. Format: functional, cell-based.
Data set [9] has as its system A549. The experiment in a line: Cytotoxicity against human A549 cells by MTT assay. Format: functional, cell-based.
Data set [10] is described as follows: Inhibition of Electron transport protein complex 1 in bovine heart submitochondrial particles assessed as NADH oxidase activity by spectrophotometric analysis. More on the design: species or system Bos taurus. Summed up:
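Beef-heart inverted SMP (stored at −80 °C in 0.25 M sucrose, 10 mM Tris-HCl pH 7.4) diluted to 0.5 mg/mL and NADH-activated. Inhibitor pre-equilibrated with SMP 5 min in 50 mM Hepes pH 7.5, 5 mM MgCl2. NADH started the reaction. Initial linear rates were read at 340 nm, 30 °C, with DMSO ≤2%. IC50 is half-maximal inhibition of control; mean ± SD, three independent experiments.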

For data set [11], the species on record is Bos taurus. Description: Inhibition of Electron transport protein complex 1 in bovine heart submitochondrial particles assessed as residual NADH ubiquinone oxidoreductase oxidase activity at 1 uM by spectrophotometric analysis in presence of exogenous ubiquinone 1.
Data set [12] has as its system MCF7. The experiment in a line: Induction of shift to glycolysis in human MCF7 cells assessed as lactate production at 18.2 uM after 3 hrs. Type of data set: functional.
For data set [13], the system named is MCF7. The experiment in a line: Induction of shift to glycolysis in human MCF7 cells assessed as lactate production at < 0.15 uM after 3 hrs. Format: functional.
For the next data set, the system named is ATCC CRL2365. The experiment in a line: Cytotoxicity against human M059K ATCC CRL2365 cells by SRB assay. Type of data set: functional, cell-based. On the technique in general: Sulforhodamine B stains cellular protein and so reports cell mass.
A short description of data set [14]: Cytotoxicity against human MCF10A cells by SRB assay. Format: cell-based. Particulars: mcf-10a.
For data set [15], the system named is M059J. Description: Cytotoxicity against human M059J ATCC CRL2366 cells by SRB assay. Type of data set: functional, cell-based.
A further data set concerns 3LL. The experiment in a line: Cytotoxicity against mouse 3LL cells by SRB assay. Type of data set: functional, cell-based.
Data set [16] has as its system MCF7. Description: Induction of shift to glycolysis in human MCF7 cells assessed as lactate production at 0.38 uM after 3 hrs. Type of data set: functional.
In data set [17] the test system is MCF7. The experiment in a line: Cytotoxicity against human MCF7 cells by SRB assay. Format: functional, cell-based.
Data set [18] relates to A549. Description: Cytotoxicity against human A549 cells by SRB assay. Type of data set: functional, cell-based.
For data set [19], the system named is MCF7. Description: Induction of shift to glycolysis in human MCF7 cells assessed as lactate production at 6.6 uM after 3 hrs. Format: functional.

The structures appear in SMILES notation. The source made the active and inactive calls. The calls are words filed in the database; no cut-off is given here. A value given as a limit tells only on which side of the number the result lay.

In general, IC50 refers to the midpoint of a concentration-inhibition curve. For `CCCCc1ccc(OCCC#CC[C@@H](O)[C@H]2CC[C@H]([C@H]3CC[C@H]([C@H](O)CC#CCCOc4ccc(CCCC)cc4)O3)O2)cc1`, the IC50 was 1.7 µM in [1]; 14.6 µM in [2]; more than 16 µM in the data set on M059J [5]; more than 16 µM in data set [6]; 0.48 µM in [7]; more than 16 µM with MCF7 [8]. Besides, the IC50 in the data set on A549 [9] is more than 16 µM; in data set [10], 0.0388 µM. Also, the figures for the Activity with MCF7 [3], in the data set listed under Bos taurus [4] and in the data set filed under Bos taurus [11] were 1280 µM, 18% and 25%, respectively.

Consider `CCCCc1ccc(OCCCCC[C@@H](O)[C@H]2CC[C@H]([C@H]3CC[C@H]([C@H](O)CCCCCOc4ccc(CCCC)cc4)O3)O2)cc1`, for which the IC50 in data set [1] was more than 15 µM; in [2], more than 16 µM; in the data set on M059J [5] it was more than 16 µM; in [6], more than 16 µM; in data set [7], 0.64 µM; with MCF7 [8] it was more than 16 µM. Also, the IC50 was more than 16 µM in the data set with A549 [9] and 0.0196 µM in data set [10]. In the data set with MCF7 [12], the Activity was 572 µM.

For the compound `CCCCCC[C@H]1C(=O)O[C@H](C)[C@H](NC(=O)c2cccc(NC=O)c2O)C(=O)O[C@@H](C)[C@@H]1OC(=O)CC(C)C` [ANTIMYCIN A], the Activity in the data set on MCF7 [13] is 1520 µM.

As for `CCCCCCCC#CC[C@@H](O)[C@H]1CC[C@H]([C@H]2CC[C@H]([C@H](O)CC#CCCCCCCC)O2)O1`, the concentration for half-maximal inhibition (IC50) in data set [1] is 0.048 µM; in [2], 20.3 µM; in the data set on M059J [5], more than 20.9 µM; in [6], 2 µM; in data set [7] it was 5.2 µM; in the data set on MCF7 [8], 7.6 µM. For the same compound, the IC50 in the data set on A549 [9] came to 13.2 µM; in [10], 0.0301 µM. The outcome in the data set on ATCC CRL2365, with M059J [15], in the data set with 3LL, in the data set on MCF7 [17] and in the data set with A549 [18] was Active. The Activity entry in data set [14] is “Active”; in the data set filed under Bos taurus [4] it was 12%; in the data set on MCF7 [16], 1080 µM; in the data set listed under Bos taurus [11], 18%.

In the case of `CCCCCCCCCC[C@@H](O)[C@H]1CC[C@H]([C@H]2CC[C@H]([C@H](O)CCCCCCCCCC)O2)O1` [dleta-lac-Acetogenin], the IC50 is 10.4 µM in [1]; more than 20 µM in data set [2]; more than 20 µM in the data set with M059J [5]; more than 20 µM in data set [6]; 0.99 µM in data set [7]; more than 20 µM with MCF7 [8]. Also, the IC50 with A549 [9] was more than 20 µM; in data set [10], 0.0123 µM. Also, in the data set on MCF7 [19], the Activity amounted to 616 µM.

The values above are taken from ChEMBL document CHEMBL1154507, “Synthesis and characterization of Deltalac-acetogenins that potently inhibit mitochondrial complex I” (Bioorg Med Chem, 2009).
